Compound activity (PubChem)
In the library only some 1.6% were active in any assay of this set; here they are far more common.
Pf gamet viab – late stage P. falciparum gametocyte viability inhibitors, primary screen, ATP luminescence, HTS; P. falciparum stage V gametocytes, 24 h; 0.065% of 150,000 active; inhibition, % at 10.9 µM;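 active = inhibition above the mean plus 3 SD of compounds within the control limits, set per campaign, cut at about 38% in these data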
L929 necroptosis – inhibitors of zVAD-triggered necroptosis, primary screen, L929 cells | L929 zVAD necroptosis rescue, ATP luminescence, 24 h; with zVAD 60 µM | viability rescue, % at 10 µM | 0.38% of 220,000 active | AID 1377, 2008;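 active = activation, scaled between plate controls, above about 75%, limit read from the data; inactive = activation under that limit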
MDM2 E3 inh – MDM2-luciferase reporter signal enhancers, primary screen, MDM2 E3 ligase inhibitor project, cell-based, luminescence, 1536-well | E3 ubiquitin-protein ligase Mdm2 (Homo sapiens), Q00987 | cell-based MDM2 ubiquitination luciferase reporter, 2 h; 0 = plate control, 100 = twice control, blank-subtracted | signal enhancement, % at 5 µM | 0.11% of 210,000 active | AID 1230, 2008;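 active = signal enhancement of 30% or more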;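 also: luminescence tracks abundance of the self-degrading MDM2-luciferase fusion protein; higher signal means inhibition of MDM2 E3 ligase activity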
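System: stable MDM2–luciferase fusion reporter cells / Input: 2000 cells seeded into each well / Schedule: 4 h settle plus 2 h compound, 37 °C / Compound: single-point 5 µM / Buffer or medium: cells held in DMEM / Benchmarks: control and blank well means / Evaluation: percent signal gain over controls, blank-subtracted / Measured by: luciferase luminescence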
TNF death inh – inhibitors of TNF-alpha triggered necroptosis, primary screen, cell-based, Jurkat FADD-/-, single concentration; activation (protection from cell death), % at 10 µM; Jurkat FADD-/- TNF necroptosis rescue, ATP luminescence, 24 h; 0 = TNF only, 100 = no-TNF cells; 0.068% of 220,000 active;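 active = activation, meaning protection from cell death, of at least 50% relative to plate controls; inactive = activation below 50%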;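 also: necroptosis triggered by 40 ng/mL TNF-alpha added together with compound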
Wee1 stabilizer – Wee1 degradation inhibitors, primary screen, cell-based, HeLa, Wee1K328M-luciferase, luminescence. HeLa Luc-Wee1K328M stability; 100% = proteasome inhibitor MG132 effect. AID 1321, 2008. Wee1-like protein kinase (Homo sapiens), P30291. 1.2% of 220,000 active. reporter increase, % at 5 µM;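 active = activation above the mean of all tested compounds plus 3 SD, set per screening run, cut at about 8.8% in these data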;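 also: cells exposed to compound for 20 h before luminescence read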
Target sequence (P30291 whole entry K328M): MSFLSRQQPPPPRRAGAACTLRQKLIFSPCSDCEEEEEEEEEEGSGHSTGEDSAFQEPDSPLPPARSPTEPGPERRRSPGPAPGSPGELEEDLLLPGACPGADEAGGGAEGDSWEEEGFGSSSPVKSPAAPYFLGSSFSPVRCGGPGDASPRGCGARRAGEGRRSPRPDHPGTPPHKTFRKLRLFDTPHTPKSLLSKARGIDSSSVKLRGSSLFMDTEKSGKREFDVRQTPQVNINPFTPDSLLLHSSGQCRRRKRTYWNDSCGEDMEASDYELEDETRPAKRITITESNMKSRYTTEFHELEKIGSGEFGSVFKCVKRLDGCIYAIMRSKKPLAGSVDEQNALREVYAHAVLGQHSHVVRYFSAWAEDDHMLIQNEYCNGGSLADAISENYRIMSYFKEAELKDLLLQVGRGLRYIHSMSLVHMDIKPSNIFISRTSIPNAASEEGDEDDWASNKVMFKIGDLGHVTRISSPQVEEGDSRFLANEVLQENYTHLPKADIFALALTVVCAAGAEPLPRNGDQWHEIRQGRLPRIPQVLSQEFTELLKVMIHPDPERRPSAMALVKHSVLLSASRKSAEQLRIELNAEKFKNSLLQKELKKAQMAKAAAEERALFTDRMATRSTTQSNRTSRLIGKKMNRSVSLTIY
Of the large screens only hits and unclear results are named; the others gave an inactive call.

CC1=C(C(=O)NC(C)CCc2ccccc2)C2(CCC(C)CC2)OC1=O (centres undefined)	MDM2 E3 inh 36.2
O=C(CSCc1cnn(-c2ccccc2)c1-n1cccc1)NCc1ccccn1	none
Cc1ccc(Cn2nc(C)c3cc(C(=O)OCC(N)=O)sc32)cc1	Wee1 stabilizer 9.8 (no result: Pf gamet viab)
CN=C(Cc1ccccc1)C1=C(O)CC(C)(C)CC1=O	TNF death inh 87
Cc1cc(NC(=O)c2ccc3c(c2)OCO3)no1	none (no result: Pf gamet viab)
O=C(Cc1sc(Nc2ccccc2)nc1-c1ccccc1)NCc1ccccn1	Wee1 stabilizer 9.1
Cc1ccc(C(=O)NCC#N)cc1	none
CCCCNC(=O)NCCN1CCOCC1	none
COc1ccc2[nH]c3c(c2c1)CCn1c-3nc2ccccc2c1=O	Wee1 stabilizer 12.8 (no result: Pf gamet viab)
COc1cc(C(F)(F)F)nc(-c2ccccn2)n1	none
Cc1cccc(NC(=O)COc2ccc(Br)cc2/C=N/O)c1	Wee1 stabilizer 9.4
COc1ccc2[nH]c3c4c(ccc3c2c1)C(=O)C=CC4=O	MDM2 E3 inh 32.0, Wee1 stabilizer 13.6 (no result: Pf gamet viab)
CC(C)NC(=O)c1cc2n(n1)C(C(F)(F)F)CC(c1ccco1)N2 (centres undefined)	none
CCOC(=O)C(C#N)C(c1cccnc1)c1c(C)[nH][nH]c1=O (centres undefined)	Pf gamet viab 39.8
COc1cc(SC)ccc1C(=O)NCCOc1ccc(F)cc1	Wee1 stabilizer 10.1 (no result: Pf gamet viab)
Cc1cc(/C=C(\C#N)c2nnc(N3CCOCC3)n2-c2ccccc2)c(C)n1-c1ccccc1	Wee1 stabilizer 10.0 (no result: Pf gamet viab, MDM2 E3 inh)
Cn1c(=O)cc(OCCCC(=O)NCc2ccccn2)c2ccccc21	none
Nc1cc([N+](=O)[O-])ccc1O	none
COCCCNC(=O)CNC(=S)N(Cc1ccc(F)cc1)C1CCCCC1	Wee1 stabilizer 10.3
O=c1cc(N2CCc3ccccc32)[nH]c(=O)n1-c1ccc(Cl)cc1	none
O=C(N/N=C\C=C\c1ccc2c(c1)OCO2)C1COc2ccccc2O1 (centres undefined)	Wee1 stabilizer 9.3 (no result: L929 necroptosis)
CC(C)C[C@H](NC(=O)CCCn1nnc2ccccc2c1=O)C(=O)O	none
O=C(O)CCNC(=O)CCCn1nnc2ccccc2c1=O	Wee1 stabilizer 9.5
COc1ccc2c(c1)c(C(=O)N/N=C/c1cn(C)c3ccccc13)c(C)n2C	Wee1 stabilizer 9.4
O=C(/C=C/c1ccccc1)NC1CCS(=O)(=O)C1 (centres undefined)	Pf gamet viab 63
O=C(NCc1ccc(F)cc1)C1CCN(S(=O)(=O)N2CCCC2)CC1	none
Cc1ccc(C(=O)CNc2cccc([N+](=O)[O-])c2)cc1	none
Cn1c(O)c(/C=C2\C=NN=C2c2ccccc2)sc1=S	Wee1 stabilizer 9.6
CCOC(=O)N1CCN(C(=O)CN(c2cccc(OC)c2)S(C)(=O)=O)CC1	none
CCOc1ccc(C(=O)O)cn1	none (no result: Pf gamet viab)
CCOC(=O)C1(Cc2ccc(OC)cc2)CCN(C(=O)CCn2ccc(C)n2)CC1	Wee1 stabilizer 8.8
CCn1c(CNc2ccc(OC)cc2)nnc1SCC(=O)N1CCCc2ccccc21	none
C[C@H](NC(=O)c1nc[nH]c1C(=O)NCCCCCNC(=O)OC(C)(C)C)C(=O)OCc1ccccc1	Wee1 stabilizer 9.1 (no result: Pf gamet viab, MDM2 E3 inh)
N#C/C(=C/c1ccc([N+](=O)[O-])cc1)C(N)=O	Wee1 stabilizer 10.9 (no result: Pf gamet viab)
CCCCSc1nsc(NC(C)=O)n1	none
COc1ccc(C2N(S(=O)(=O)c3ccc(C)cc3)CCN2S(=O)(=O)c2ccc(C)cc2)cc1	none
Cc1ccc(CNC(=O)C2CCN(S(=O)(=O)N3CCCCC3)CC2)cc1	Pf gamet viab 40.1
CCCOc1ccc(/C(O)=C2/C(=O)C(=O)N(CCCn3ccnc3)C2c2cccs2)cc1 (centres undefined)	none
COc1ccc(CCNC(=O)COC(=O)C2CC2)cc1	none
COc1ccc2nc(NC(=O)c3cccs3)sc2c1	Wee1 stabilizer 9.5
O=c1c2sc(-c3ccccc3)cc2nc2n1CCCCC2	Wee1 stabilizer 9.9
O=C(NCCCn1ccnc1)/C(=C\c1cccnc1)NC(=O)c1ccco1	none
CC(=O)Nc1ccc(NC(=O)COc2ccc(Br)cc2C)cc1	none
CC(=O)c1ccc(Nc2cc(C)nc3c(C)cccc23)cc1	Wee1 stabilizer 10.3
O=C(CCSc1ccccc1)Nc1nnc(-c2cccs2)o1	Wee1 stabilizer 9.5 (no result: Pf gamet viab)
CC/C(=C/c1sc2ccc(C)cc2[n+]1CCCS(=O)(=O)[O-])SC	none
Nc1ccc(C(O)(C(F)(F)F)C(F)(F)F)cc1	none
CCOc1cc(C(=O)Nn2cnnc2)cc(OCC)c1OCC	Wee1 stabilizer 8.9
Cc1nc2ccc(F)cc2cc1C(=O)NCc1ccco1	none
COc1cccc(C(C(=O)NC(C)(C)C)N(C(=O)CCC(=O)Nc2cc(C)on2)C(C)(C)C)c1OC (centres undefined)	none (no result: Pf gamet viab, MDM2 E3 inh)
COc1cc(CCC(=O)OCC(=O)Nc2ccc(C(N)=O)cc2)cc(OC)c1OC	none
COCCCNC(=S)N1CCN(c2nc(-c3ccc(F)cc3)cs2)CC1	none (no result: L929 necroptosis, MDM2 E3 inh, TNF death inh, Wee1 stabilizer)
CNC(=O)CSc1nnc(-c2cccnc2)n1-c1ccc(C)cc1	none
CCN1CCN(Cc2ccc(NC(=O)c3cc(NC(=O)c4cncc(-c5ccc(C#N)cc5)c4)cc(OC)c3)cc2C(F)(F)F)CC1	L929 necroptosis 79.6 (no result: Pf gamet viab, Wee1 stabilizer)
O=C(Nc1ccc([N+](=O)[O-])cn1)c1cccnc1	none (no result: L929 necroptosis, MDM2 E3 inh, TNF death inh, Wee1 stabilizer)
COc1cccc(C(=O)N(Cc2ccc3c(c2)OCO3)Cc2nc3ccccc3c(=O)[nH]2)c1	none
O=[N+]([O-])c1cc(Br)cc(C=Nc2ccc3c(c2)OCO3)c1O	Wee1 stabilizer 9.7
CC(NC(=O)/C(C#N)=C/c1cccs1)c1ccccc1 (centres undefined)	none
CCN(CC)CCN1C(=O)c2ccccc2NC1c1ccc(N(C)C)cc1 (centres undefined)	none
O=C(Cc1ccccc1[N+](=O)[O-])NCc1ccc(Cl)cc1Cl	Wee1 stabilizer 9.4
COc1cc(OC)cc(C(=O)Nn2c(C)nc3ccccc3c2=O)c1	none
Cc1ccccc1-n1c(SCc2c(C)noc2C)nnc1-c1ccncc1	none
O=C(CN1C2CCC1CC(NC(=O)Nc1ccccc1)C2)NCc1ccco1 (centres undefined)	Wee1 stabilizer 10.1 (no result: Pf gamet viab)
